The list is not random: actives were taken first. Their share in the collection is about 1.5%.
CCR6 antagonist: blocks CCL20-driven beta-arrestin recruitment at human CCR6 | P51684 | CHO-K1 CCR6 PathHunter beta-arrestin, luminescence, CCL20-stimulated | inhibition, % at 20 µM | hit rate 0.49% among 340,000;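 active = compounds whose inhibition of the agonist-driven luminescence signal at 20 µM reaches about 50%, limit read from the data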;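 note: cells stimulated with CCL20 at 14 nM final; plate controls were DMSO with CCL20 for no effect and DMSO without agonist for full effect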
Target sequence (P51684 whole entry, looked up): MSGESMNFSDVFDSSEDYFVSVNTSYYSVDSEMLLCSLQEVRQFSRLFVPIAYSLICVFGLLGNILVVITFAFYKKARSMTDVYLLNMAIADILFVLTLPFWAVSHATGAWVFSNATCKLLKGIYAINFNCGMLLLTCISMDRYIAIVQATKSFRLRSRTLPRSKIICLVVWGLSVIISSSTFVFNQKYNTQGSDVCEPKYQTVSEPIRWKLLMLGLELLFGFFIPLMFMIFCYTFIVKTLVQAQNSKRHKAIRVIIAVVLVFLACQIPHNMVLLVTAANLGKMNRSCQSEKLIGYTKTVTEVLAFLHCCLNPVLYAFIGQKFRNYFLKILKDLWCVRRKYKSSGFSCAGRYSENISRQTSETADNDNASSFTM
APJ antag: blocks the human apelin receptor APJ | CHO-K1 APJ beta-arrestin complementation, luminescence | hit rate 0.32% among 330,000 | P35414 | AID 2521 | inhibition, % at 20 µM;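 active = inhibition above about 40% at 20 µM, limit read from the data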;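 note: cells challenged with 10 nM apelin-13 agonist together with compound; plate controls were apelin-13 plus DMSO wells for no effect and DMSO wells lacking apelin-13 for full effect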
CXCR6 inh: CXCR6 (human) receptor inhibition | O00574 | CHO-K1 PathHunter CXCR6 beta-arrestin, luminescence | inhibition, % at 20 µM | hit rate 0.36% among 360,000; in the data active = inhibition above about 34%, passing the limit was not always enough;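 note: antagonist mode with CXCL16 agonist at 10 nM final; 0% = 10 nM CXCL16 with DMSO and 100% = unstimulated wells without agonist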
Target sequence (O00574 whole entry, looked up): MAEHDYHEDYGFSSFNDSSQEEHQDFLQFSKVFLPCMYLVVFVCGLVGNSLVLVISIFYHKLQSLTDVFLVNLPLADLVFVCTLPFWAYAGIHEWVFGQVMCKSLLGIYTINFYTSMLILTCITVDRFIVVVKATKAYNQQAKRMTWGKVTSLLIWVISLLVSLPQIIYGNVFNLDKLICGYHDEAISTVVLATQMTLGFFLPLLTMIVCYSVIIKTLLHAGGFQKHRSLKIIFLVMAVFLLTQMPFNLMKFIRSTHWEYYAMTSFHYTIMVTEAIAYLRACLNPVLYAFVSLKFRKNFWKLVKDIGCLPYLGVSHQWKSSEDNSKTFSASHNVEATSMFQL
APJ agonist: activates the human apelin receptor APJ. P35414. CHO-K1 APJ PathHunter beta-arrestin, luminescence; 0% DMSO wells, 100% apelin. activation, % at 20 µM. hit rate 0.11% among 330,000. AID 2520;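 active = activation more than six SD over the plate average, tested at 20 µM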;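 note: 0% = DMSO alone and 100% = apelin-13 at 10 nM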
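Assay system: engineered CHO-K1 APJ arrestin reporter cells; Amount: 1000 CHO-K1 reporter cells seeded per well; Dosing: one dose, 20 µM compound, 1% DMSO; Times: compound stimulation 90 min at 25 °C, detection 60 min; Measured by: luminescent beta-gal fragment complementation, chemiluminescent substrate; Read-out: APJ–arrestin association signal; Controls: DMSO vs Apelin-13 10 nM.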
EBI2 block: EBI2 (human) antagonism. EBI2 beta-arrestin recruitment, luminescence, 7a,25-OHC stimulated. hit rate 0.81% among 360,000. AID 651636. inhibition, % at 5 µM. P32249; in the data active = inhibition above about 38%;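 note: enzyme fragment complementation signal reports receptor beta-arrestin coupling in cells; 0% = agonist plus DMSO wells and 100% = wells without agonist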
EBI2 conf: EBI2 (human) antagonism, single concentration confirmation | shares compounds with EBI2 block | inhibition, % at 5 µM | AID 651997 | hit rate 29% among 2,400 | EBI2 beta-arrestin luminescence, 7a,25-OHC antagonism;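 active = inhibition of at least 50%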
EBI2 agonist: activates EBI2, counter-screen for EBI2 antagonists | EBI2-expressing cells, agonist mode, luminescence, 60 min; 0% vehicle, 100% 7α,25-dihydroxycholesterol control | shares compounds with EBI2 block | activation, % at 5 µM | 2,400 tested, under 10 active | AID 652000;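 active = activation of at least 50%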
bGal counter: counter-screen for EBI2 antagonists: E. coli beta-galactosidase inhibition. hit rate 1% among 2,400. shares compounds with EBI2 block. purified beta-galactosidase, luminescent Galacton Star, 15 min. AID 652176. inhibition, % at 5 µM;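 active = replicate-average signal at least 3 plate SD below neutral wells, shown as high inhibition, flagging enzyme-inhibiting false positives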;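 note: 0% = DMSO wells with enzyme and 100% = wells lacking enzyme; higher means stronger loss of beta-gal luminescence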
* = called active by the depositor; nt = no result shown; ! = not active in a repeat.

SMILES	CCR6 antagonist	APJ antag	CXCR6 inh	APJ agonist	EBI2 block	EBI2 conf	EBI2 agonist	bGal counter
CC(C)(C)CC(C)(C)NC(=O)/C=C/C(=O)O	-1.9	11.0	2.2	-0.6	-8.5	nt	nt	nt
COc1ccc(C(=O)c2cn(-c3cccc(Br)c3)nc2C(C)=O)cc1	-3.6	19.7	2.7	-3.4	-2.0	nt	nt	nt
COc1cc(/C=N/NS(=O)(=O)c2ccc(C)c([N+](=O)[O-])c2)ccc1O	5.5	23.7	10.5	1.3	-1.5	nt	nt	nt
CN1CCN(C(=O)c2cc3cc(F)ccc3[nH]2)CC1	7.7	6.6	-1.8	0.1	11.8	nt	nt	nt
COc1cc(/C=C/C(=O)N2CCN(C(=O)/C=C/c3cc(OC)c(OC)c(OC)c3)CC2)cc(OC)c1OC	2.5	-33.5	-10.4	-1.1	46.2*	19.8	-0.9	-20.8
Cc1ccc(CNC(=O)C2CCN(S(=O)(=O)c3c(C)noc3C)CC2)cc1	-8.9	10.0	-6.0	1.4	47.2*	17.6	0.9	-10.1
O=C(COc1ccc2cc(Br)ccc2c1)N1CCCC1	2.7	5.5	-0.4	4.1	68.8*	44.4	1.7	8.0
CCOc1ccc(-c2cn(-c3ccc(OC)cc3)c(SC)n2)cc1	10.9	-2.0	-1.3	1.1	65.4*	26.2	-1.2	-12.3
COc1ccc(OCC(=O)N(C)Cc2ccccc2)cc1	11.7	-2.1	5.2	-2.7	63.0*	56.2*	0.1	-7.3
COc1cccc(N2CCN(C(=O)c3ccc4ccccc4c3)CC2)c1	4.3	-3.5	-19.4	-5.3	62.4*	41.8	1.1	5.1
CCOc1ccc(/C=N/NC(=S)NC2CC3CC2C2C=CCC32)cc1 (stereo unspecified)	10.9	14.8	5.7	-1.2	35.7	nt	nt	nt
CCOC(=O)/C(N=Nc1ccc2c(c1)OCO2)=C(\C)O	17.5	6.3	8.4	-3.2	3.7	nt	nt	nt
C=CCn1c(SCC(=O)NNC(=O)Nc2ccc(C)cc2)nnc1-c1ccccc1	-10.8	13.0	-2.3	1.6	48.1*	8.2	-1.4	-9.8
COc1ccc(C(=O)C2CCN(C(=O)c3ccc(OC)cc3)CC2)cc1	10.9	2.2	-2.0	-0.6	58.1*	34.0	0.0	-16.6
O=C(NCCOc1ccccc1)C(c1ccccc1)c1ccccc1	15.5	-17.3	11.5	-1.7	53.4*	43.6	-0.8	-16.3
Cc1cccc(OCCN2C(=O)C(=O)c3cccc(C)c32)c1	-0.3	-2.6	-5.4	0.3	-5.7	nt	nt	nt
CSc1ccc(C(=O)C2CCCN(C(=O)c3ccsc3)C2)cc1 (stereo unspecified)	12.0	-13.1	-2.2	-1.6	-14.4	nt	nt	nt
O=C(Nc1ccc(F)c(Cl)c1)c1cc(C2CCCCN2C(=O)c2ccccc2)on1 (stereo unspecified)	nt	nt	9.0	nt	10.2	nt	nt	nt
CCCCCCCCn1ccc(=N)cc1	-9.9	35.5	0.7	6.7	-1.8	nt	nt	nt
CCC(C)c1ccc(NC(=S)Nc2ccc(OC)cc2)cc1 (stereo unspecified)	9.0	-6.1	6.9	-1.2	53.3*	48.6	1.5	4.3
COc1ccc(NC(=O)CN(C)C(=O)c2ccc3c(c2)CC(c2ccccc2)OC3=O)cc1 (stereo unspecified)	nt	nt	-7.6	nt	49.0*	16.1	-0.4	-12.2
COc1cccc(-c2cc(C(=O)N3CCN(Cc4ccc5c(c4)OCO5)CC3)on2)c1	2.8	-44.6	-1.7	-5.1	70.2*	54.0*	-0.2	-11.1
O=C(c1ccco1)N1N=C(c2ccccc2)CC1c1ccc2nccnc2c1 (stereo unspecified)	13.9	-12.5	13.8	-1.6	1.2	nt	nt	nt
COc1cccc(C(=O)N2CCN(C(=O)COc3ccc4ccccc4c3)CC2)c1	-2.5	-6.9	1.4	-3.9	95.3*	78.0*	0.7	8.0
COc1cc(NC(=O)CSCc2cnn(-c3ccccc3)c2-n2cccc2)cc(OC)c1	23.1	6.7	0.0	-0.8	37.3*	13.7	-1.7	-12.7
SMILES	CCR6 antagonist	APJ antag	CXCR6 inh	APJ agonist	EBI2 block	EBI2 conf	EBI2 agonist	bGal counter
Cc1nc(N2CCN(C(=O)COc3ccccc3)CC2)c2c(C)c(C)sc2n1	7.2	6.9	-8.5	2.3	50.8*	28.1	-1.2	-5.7
O=C(COC(=O)C1CC(O)CN1S(=O)(=O)c1ccc(Cl)cc1)c1ccccc1 (stereo unspecified)	1.0	-7.3	0.4	-3.5	-1.5	nt	nt	nt
CSCC[C@H](NC(=O)Cc1c(C)c2cc3c(C)c(C)oc3cc2oc1=O)C(=O)N[C@@H](C(=O)O)c1ccccc1	nt	nt	-3.6	nt	-0.7	nt	nt	nt
Clc1ccc2[nH]cc(-c3nnnn3-c3ccc4ccccc4c3)c2c1	7.6	-2.7	-8.5	7.3	45.0*	30.3	1.9	5.3
CCCCC(CC)CNC(=O)C(Cc1ccccc1)NS(=O)(=O)c1ccc2c(c1)CCC(=O)N2 (stereo unspecified)	5.3	-14.0	-8.0	-2.5	7.0	nt	nt	nt
O=C1N=C(N2CCCC2)S/C1=C\c1ccccc1	7.1	-2.0	-4.9	-0.3	0.2	nt	nt	nt
COc1ccc([C@H]2CC(=O)C=C(c3ccc(SC)cc3)C2)cc1OC	19.8	-13.4	9.5	-2.7	27.9	nt	nt	nt
O=C(CCOc1ccccc1)Nc1ccnn1C1CCN(C(=O)CCC(F)(F)F)CC1	-1.1	-0.7	8.7	0.2	3.0	nt	nt	nt
CCOc1ccc(NC(=O)Nc2cc(-c3ccccc3)sc2C(=O)OC)cc1	6.4	-47.8	-3.9	-0.9	45.6*	21.2	-0.8	-17.5
Cc1ccc(C)c(CN2CCC(CNC(=O)Nc3ccc(Br)cc3F)CC2)c1	12.6	-15.3	-3.0	-1.8	52.2*	10.6	1.4	1.2
Cc1cccc(NC(=O)NNC(=O)CCc2ccccc2)c1	-4.5	11.0	5.3	0.8	9.8	nt	nt	nt
Cc1csc(SCC(=O)Nc2cc([N+](=O)[O-])ccc2F)n1	2.3	20.3	7.4	-2.4	2.4	nt	nt	nt
CNC[C@@H]1OCc2cnnn2CCCC(=O)N([C@H](C)CO)C[C@H]1C	nt	nt	7.8	nt	-2.9	nt	nt	nt
CCOc1ccc(NC(=S)N2c3ccccc3CC2C)cc1 (stereo unspecified)	-6.5	-9.9	-17.4	-0.1	65.5*	-5.4	0.5	5.2
O=C1C=C(c2ccc(-c3ccccc3)cc2)C[C@@H](c2ccc(F)cc2)C1	11.4	2.3	3.7	-3.4	24.5	nt	nt	nt
COC(=O)c1ccccc1-c1ccc(/C=N/NC(=O)c2cc3ccccc3o2)o1	2.7	-10.1	-2.2	0.9	3.8	nt	nt	nt
CC1(C(=O)NS(=O)(=O)C2CC2)CCCN(C(=O)c2cccc(OC(F)(F)F)c2)C1 (stereo unspecified)	nt	nt	-3.0	nt	-1.9	nt	nt	nt
CCCCN(C)CCNC(=O)CN1C(=O)CSc2ccc(S(=O)(=O)N3CCOCC3)cc21	3.5	-4.6	-0.4	-2.5	-0.6	nt	nt	nt
Cc1ccc(N2CC(C(=O)Nc3ccc(S(=O)(=O)N4CCCC4)cc3)CC2=O)cc1 (stereo unspecified)	8.9	10.7	-3.3	3.7	55.2*	30.0	0.5	0.3
CCOC(=O)N1CCN(C(=O)c2cc3ccccc3o2)CC1	-16.7	18.4	-7.2	-2.6	64.1*	20.9	0.4	4.2

Bioassay records: PubChem BioAssay, Sanford-Burnham Center for Chemical Genomics
